Results from ChEMBL document CHEMBL2311328, “Molecular docking and synthesis of novel quinazoline analogues as inhibitors of transcription factors NF-κB activation and their anti-cancer activities” (2013).
Active and inactive are the calls of the source. The rule behind the calls is not given here.

Key:
[1] = test system: HepG2; assay: Inhibition of TNFalpha-induced NFkappaB (unknown origin)-dependent transcriptional activity expressed in human HepG2 cells at 1 uM incubated for 1 hr prior to TNFalpha induction measured after 6 hrs by dual-luciferase reporter gene assay; type: cell-based
Outline: (§1)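 HepG2 cells in DMEM with 10% FBS were lipofectamine-transfected with 10 ng/well pGL4.32 NF-κB-Luc plus Renilla control. Compound in DMSO was given in fresh medium for 1 h at 37 °C, then TNFα (final 20 ng/ml) for 6 h. Cells were lysed in passive lysis buffer. Firefly light units were normalized to Renilla; one-way ANOVA.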

[2] = test system: HepG2; assay: Cytotoxicity against human HepG2 cells assessed as cellular growth at 50 uM incubated for 1 hr prior to TNF alpha stimulation measured after 48 hrs by SRB assay; type: functional
Outline: (§2)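 HepG2 cells in DMEM with 10% FBS and penicillin/streptomycin were allowed to adhere 24 h, and a T0 plate was fixed. Compound was given for 1 h at 37 °C, with or without 20 ng/ml TNFα, then 48 h more. Cells were stained with 0.4% SRB for 30 min at RT, washed in 1% acetic acid, and solubilized in 10 mM Tris. OD read at 515 nm; one-way ANOVA.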

[3] = test system: HepG2; assay: Cytotoxicity against human HepG2 cells assessed as cellular growth at 50 uM after 48 hrs by SRB assay in absence of TNFalpha; type: functional; outline: as §2
[4] = test system: SF-268; assay: Cytotoxicity against human SF268 cells after 48 hrs by SRB assay; type: functional; details: SF-268, 48 h
Outline: (§3)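 Screened by the NCI Developmental Therapeutics Program in dose-response format. GI50 was determined by the sulforhodamine B protocol.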

[5] = test system: OVCAR-8; assay: Cytotoxicity against human OVCAR8 cells after 48 hrs by SRB assay; type: functional; details: OVCAR-8, 48 h; outline: as §3
[6] = test system: HCT-116; assay: Cytotoxicity against human HCT116 cells after 48 hrs by SRB assay; type: functional; details: HCT-116, 48 h; outline: as §3
[7] = test system: SK-MEL-28; assay: Cytotoxicity against human SK-MEL-28 cells after 48 hrs by SRB assay; type: functional; details: SK-MEL-28, 48 h; outline: as §3
[8] = test system: HCC 2998; assay: Cytotoxicity against human HCC2998 cells after 48 hrs by SRB assay; type: functional; details: HCC 2998, 48 h; outline: as §3
[9] = test system: UACC-62; assay: Cytotoxicity against human UACC62 cells after 48 hrs by SRB assay; type: functional; details: UACC-62, 48 h; outline: as §3
[10] = Cytotoxicity against human NCI-ADR-RES cells after 48 hrs by SRB assay; type: functional; outline: as §3
[11] = test system: MDA-MB-231; assay: Cytotoxicity against human MDA-MB-231 cells after 48 hrs by SRB assay; type: functional; details: MDA-MB-231, 48 h; outline: as §3
[12] = test system: CAKI-1; assay: Cytotoxicity against human Caki1 cells after 48 hrs by SRB assay; type: functional; details: CAKI-1, 48 h; outline: as §3
[13] = test system: SW-620; assay: Cytotoxicity against human SW620 cells after 48 hrs by SRB assay; type: functional; details: SW-620, 48 h; outline: as §3
[14] = test system: 786-0; assay: Cytotoxicity against human 786-0 cells after 48 hrs by SRB assay; type: functional; details: 786-0, 48 h; outline: as §3
[15] = test system: SK-MEL-2; assay: Cytotoxicity against human SK-MEL-2 cells after 48 hrs by SRB assay; type: functional; details: SK-MEL-2, 48 h; outline: as §3
[16] = test system: UO-31; assay: Cytotoxicity against human UO31 cells after 48 hrs by SRB assay; type: functional; details: UO-31, 48 h; outline: as §3
[17] = test system: SN12C; assay: Cytotoxicity against human SN12C cells after 48 hrs by SRB assay; type: functional; outline: as §3
[18] = Cytotoxicity against human SKOC3 cells after 48 hrs by SRB assay; type: functional; details: SKOC3, 48 h; outline: as §3
[19] = test system: COLO 205; assay: Cytotoxicity against human COLO205 cells after 48 hrs by SRB assay; type: functional; details: COLO 205, 48 h; outline: as §3
[20] = test system: RXF 393; assay: Cytotoxicity against human RXF393 cells after 48 hrs by SRB assay; type: functional; details: RXF 393, 48 h; outline: as §3
[21] = test system: A498; assay: Cytotoxicity against human A498 cells after 48 hrs by SRB assay; type: functional; details: A498, 48 h; outline: as §3
[22] = test system: SF-539; assay: Cytotoxicity against human SF539 cells after 48 hrs by SRB assay; type: functional; details: SF-539, 48 h; outline: as §3
[23] = test system: SNB-19; assay: Cytotoxicity against human SNB19 cells after 48 hrs by SRB assay; type: functional; details: SNB-19, 48 h; outline: as §3
[24] = test system: Malme-3M; assay: Cytotoxicity against human MALME-3M cells after 48 hrs by SRB assay; type: functional; outline: as §3
[25] = test system: LOX IMVI; assay: Cytotoxicity against human LOXIMVI cells after 48 hrs by SRB assay; type: functional; outline: as §3
[26] = test system: DU-145; assay: Cytotoxicity against human DU145 cells after 48 hrs by SRB assay; type: functional; details: DU-145, 48 h; outline: as §3
[27] = test system: MCF7; assay: Cytotoxicity against human MCF7 cells after 48 hrs by SRB assay; type: functional; details: MCF7, 48 h; outline: as §3
[28] = test system: PC-3; assay: Cytotoxicity against human PC3 cells after 48 hrs by SRB assay; type: functional; details: PC-3, 48 h; outline: as §3
[29] = test system: KM12; assay: Cytotoxicity against human KM12 cells after 48 hrs by SRB assay; type: functional; details: KM12, 48 h; outline: as §3
[30] = test system: T47D; assay: Cytotoxicity against human T47D cells after 48 hrs by SRB assay; type: functional; outline: as §3
[31] = test system: TK-10; assay: Cytotoxicity against human TK10 cells after 48 hrs by SRB assay; type: functional; details: TK-10, 48 h; outline: as §3
[32] = test system: IGROV-1; assay: Cytotoxicity against human IGROV1 cells after 48 hrs by SRB assay; type: functional; details: IGROV-1, 48 h; outline: as §3
[33] = test system: U-251; assay: Cytotoxicity against human U251 cells after 48 hrs by SRB assay; type: functional; details: U-251, 48 h; outline: as §3
[34] = test system: HCT-15; assay: Cytotoxicity against human HCT15 cells after 48 hrs by SRB assay; type: functional; details: HCT-15, 48 h; outline: as §3
[35] = test system: UACC-257; assay: Cytotoxicity against human UACC257 cells after 48 hrs by SRB assay; type: functional; details: UACC-257, 48 h; outline: as §3
[36] = test system: OVCAR-4; assay: Cytotoxicity against human OVCAR4 cells after 48 hrs by SRB assay; type: functional; details: OVCAR-4, 48 h; outline: as §3
[37] = test system: SF-295; assay: Cytotoxicity against human SF295 cells after 48 hrs by SRB assay; type: functional; details: SF-295, 48 h; outline: as §3
[38] = test system: Hs-578T; assay: Cytotoxicity against human Hs578T cells after 48 hrs by SRB assay; type: functional; outline: as §3
[39] = test system: MDA-MB-435; assay: Cytotoxicity against human MDA-MB-435 cells after 48 hrs by SRB assay; type: functional; details: MDA-MB-435, 48 h; outline: as §3
[40] = test system: BT-549; assay: Cytotoxicity against human BT549 cells after 48 hrs by SRB assay; type: functional; details: BT-549, 48 h; outline: as §3
[41] = test system: M14; assay: Cytotoxicity against human M14 cells after 48 hrs by SRB assay; type: functional; details: M14, 48 h; outline: as §3
[42] = test system: SNB-75; assay: Cytotoxicity against human SNB75 cells after 48 hrs by SRB assay; type: functional; details: SNB-75, 48 h; outline: as §3
[43] = test system: OVCAR-3; assay: Cytotoxicity against human OVCAR3 cells after 48 hrs by SRB assay; type: functional; details: OVCAR-3, 48 h; outline: as §3
[44] = test system: EKVX; assay: Induction of apoptosis in TNFalpha-stimulated human EKVX cells at 1 uM incubated for 1 hr prior to TNFalpha stimulation measured after 18 hrs by TUNEL assay; type: functional, cell-based
Outline: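 EKVX cells in RPMI 1640 with 10% FBS were grown on glass coverslips. Compound was given for 1 h at 37 °C, then 20 ng/ml TNFα for 18 h. Cells were fixed in 3.7% paraformaldehyde, treated with proteinase K for 30 min, then TUNEL-labelled with streptavidin-fluorescein plus DAPI. Scored by fluorescence microscopy.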

[45] = test system: HepG2; assay: Inhibition of TNFalpha-induced NFkappaB (unknown origin)-dependent transcriptional activity expressed in human HepG2 cells at 0.1 to 10 uM incubated for 1 hr prior to TNFalpha induction measured after 6 hrs by dual-luciferase reporter gene assay; type: cell-based; outline: as §1

In the case of `Oc1ccccc1CN1CCN(c2nc(-c3ccccc3)nc3ccccc23)CC1`, the inhibition [1] is reported as “Active”, the Activity [2] is reported as 13% and the Activity [3] is reported as 14.6%.

For `c1ccc(CN2CCN(c3nc(-c4ccccc4)nc4ccccc34)CC2)cc1`, the inhibition [1] was “Active”, the Activity [2] was 13.7% and the Activity [3] was 30.7%.

With `c1ccc2c(NCCc3c[nH]c4ccccc34)ncnc2c1` the GI50 [4] was 34.7 µM, the GI50 [5] was 5.5 µM and the inhibition [1] was “Active”. It also gave an Activity [2] of -30%, a GI50 [6] of 6.3 µM and a GI50 [7] of 25.1 µM. It also gave a GI50 [8] of 26.3 µM, a GI50 [9] of 14.1 µM and a GI50 [10] of 5.6 µM. It also gave a GI50 [11] of 21.9 µM, a GI50 [12] of 2.2 µM and a GI50 [13] of 41.7 µM. For the same molecule, the GI50 [14] was 33.9 µM, the GI50 [15] was 30.9 µM and the GI50 [16] was 14.5 µM. It also gave a GI50 [17] of 30.2 µM, a GI50 [18] of 58.9 µM and a GI50 [19] of 28.2 µM. For the same molecule, the GI50 [20] was 30.9 µM, the GI50 [21] was 2.8 µM and the GI50 [22] was 39.8 µM. It also gave a GI50 [23] of 50.1 µM, a GI50 [24] of 29.5 µM and a GI50 [25] of 15.5 µM. The GI50 [26] was 27.5 µM, the GI50 [27] was 11.2 µM and the GI50 [28] was 19.5 µM. The GI50 [29] was 19.1 µM, the GI50 [30] was 12 µM and the GI50 [31] was 20.4 µM. It also gave a GI50 [32] of 14.1 µM, a GI50 [33] of 30.9 µM and a GI50 [34] of 24 µM. It also gave a GI50 [35] of 9.8 µM, a GI50 [36] of 1.5 µM and a GI50 [37] of 3.5 µM. The GI50 [38] was 60.3 µM, the GI50 [39] was 10.2 µM and the GI50 [40] was 12.3 µM. It also gave a GI50 [41] of 24.6 µM, an Activity [3] of -22.3% and a GI50 [42] of 22.9 µM. For the same molecule, the GI50 [43] was 19.1 µM.

In the case of `Oc1ccc(Br)cc1CN1CCN(c2nc(-c3ccccc3)nc3ccccc23)CC1`, the inhibition [1] is reported as “Active”, the Activity [2] is reported as 13% and the Activity [3] is reported as 15.5%.

In the case of `c1ccc(-c2nc(NCCc3c[nH]c4ccccc34)c3ccccc3n2)cc1`, the GI50 [4] is reported as 4.6 µM, the GI50 [5] is reported as 2.2 µM and the inhibition [1] is reported as “Active”. It also gave an Activity [2] of -46.7%, a GI50 [6] of 2.8 µM and a GI50 [7] of 6.2 µM. It also gave a GI50 [8] of 2.1 µM, a GI50 [9] of 2 µM and a GI50 [10] of 2.6 µM. It also gave a GI50 [11] of 3.1 µM, a GI50 [12] of 3.1 µM and a GI50 [13] of 3 µM. For the same molecule, the GI50 [14] was 2.5 µM, the GI50 [15] was 3 µM and the GI50 [16] was 3 µM. For the same molecule, the GI50 [17] was 3.9 µM, the GI50 [18] was 3.7 µM and the GI50 [19] was 2.2 µM. For the same molecule, the GI50 [20] was 1.9 µM, the GI50 [21] was 2 µM and the GI50 [22] was 2 µM. It also gave a GI50 [23] of 5.1 µM, a GI50 [24] of 2.8 µM and a GI50 [25] of 2.2 µM. It also gave a GI50 [26] of 4.7 µM, a GI50 [27] of 4.2 µM and a GI50 [28] of 2.4 µM. For the same molecule, the Activity [44] was “Active”, the inhibition [45] was “Active” and the GI50 [29] was 2.8 µM. It also gave a GI50 [30] of 2.4 µM, a GI50 [31] of 2.8 µM and a GI50 [32] of 3.2 µM. For the same molecule, the GI50 [33] was 3.2 µM, the GI50 [34] was 2.5 µM and the GI50 [35] was 3.2 µM. For the same molecule, the GI50 [36] was 3.6 µM, the GI50 [37] was 2 µM and the GI50 [38] was 3.4 µM. The GI50 [39] was 2.3 µM, the GI50 [40] was 4.4 µM and the GI50 [41] was 2.6 µM. For the same molecule, the Activity [3] was -35.3%, the GI50 [42] was 5.9 µM and the GI50 [43] was 2.9 µM.

For `Oc1ccc(CN2CCN(c3nc(-c4ccccc4)nc4ccccc34)CC2)cc1`, the inhibition [1] was “Active”, the Activity [2] was -49.1% and the Activity [3] was -37.6%.
